Experimental data from different studies.
Each line is one published result; the experiments were not run side by side.
Organism: Staphylococcus aureus
Read-out: microbial growth

| SMILES | technique | strain | time | setting | MIC |
| --- | --- | --- | --- | --- | --- |
| CC1(C)S[C@@H]2[C@H](NC(=O)[C@H](N)c3ccccc3)C(=O)N2[C@H]1C(=O)O | broth dilution | 745524 |  |  | 4 µg/mL |
| O=C1NC(=S)S/C1=C\c1c2ccccc2c(-c2ccc(N(c3ccccc3)c3ccccc3)cc2)c2ccccc12 | broth dilution | ATCC6538 |  |  | > 1000 µg/mL |
| O=[N+]([O-])c1cccc(-c2nc3ccccc3[nH]2)c1 | broth dilution | ATCC29213 MSSA |  |  | 64 µg/mL |
| CC(C)Oc1c(NC(=O)c2ccc(NC(=O)[C@H](CC(N)=O)NC(=O)c3ccc(NC(=O)c4ccc(C#N)cc4)cc3)cc2)ccc(C(=O)Nc2cc(C(=O)O)n(C)c2)c1O |  | ATCC29213 |  |  | 64 µg/mL |
| O=C1NC(=S)N/C1=C\c1ccc(-c2ccc(N(c3ccccc3)c3ccccc3)cc2)c2ccccc12 | broth dilution | ATCC43300 |  |  | > 1000 µg/mL |
| O=C(C[n+]1cc(-c2ccc(Cl)cc2)n2c1CCC2)Nc1ccc(Cl)c(Cl)c1 |  |  |  |  | 4 µg/mL |
| Cc1ccc2nc(-c3ccc(Cl)cc3)[nH]c2c1 | broth dilution | ATCC29213 MSSA |  |  | 256 µg/mL |
| C/C=C(\C)c1cc(OC(=O)c2c(C)c(Cl)c(O)c(Cl)c2O)c(C)c(O)c1C(=O)O | broth dilution | MRSA |  |  | 64 µg/mL |
| CC(C)Oc1c(NC(=O)c2ccc(NC(=O)[C@H](CC(N)=O)NC(=O)c3ccc(C#Cc4ccc(C#N)cc4)cc3)cc2)ccc(C(=O)Nc2ccc(C(=O)O)cc2)c1O |  | ATCC29213 |  |  | ≤ 0.03 µg/mL |
| O=C(c1ccc(/C=C/c2n[nH]c3ccccc23)cc1)N1CCNCC1 |  | NCTC8325 |  |  | > 30 µM |
| Cn1cc(NC(=O)C(CC(N)=O)NC(=O)c2ccc(NC(=O)c3ccc(C#N)cc3)cc2)cc1-c1nc2ccc(C(=O)Nc3ccc(C(=O)O)cc3)c(O)c2[nH]1 (stereo not shown) |  | ATCC29213 |  |  | > 64 µg/mL |
| C[C@@H](Oc1cc(-n2cnc3ccc(CN4CCN(C)CC4)cc32)sc1C(N)=O)c1ccccc1C(F)(F)F |  | NCTC8325 |  |  | > 30 µM |
| Cc1ccc2nc(-c3ccc(N(C)C)cc3)[nH]c2c1 | broth dilution | ATCC29213 MSSA |  |  | 64 µg/mL |
| C/C=C(\C)c1cc(OC(=O)c2c(O)c(C)c(O)c(Cl)c2/C(C)=C/C)c(C)c(O)c1C(=O)O | broth dilution | 745524 |  |  | 32 µg/mL |
| CC(=O)NC[C@H]1CN(c2ccc(N3CCOCC3)c(F)c2)C(=O)O1 | broth dilution | MRSA NRS384 USA300 |  | drug-resistant strain | 2 µg/mL |
| Cc1ccc(C)n1-c1ccc(-c2nnc(-c3c(Cl)cccc3Cl)[nH]2)cc1 | broth dilution | ATCC11632 | 18 h |  | 1 µg/mL |
| COC(=O)/C(C#N)=C1\Nc2ccccc2O1 |  |  |  |  | > 128 µg/mL |
| O=C(O)CN1C(=O)/C(=C/c2ccc(-c3ccc(N(c4ccccc4)c4ccccc4)cc3)c3ccccc23)SC1=S | broth dilution | ATCC25923 |  |  | 1000 µg/mL |
| NC[C@@H]1O[C@H](O[C@H]2[C@@H](O)[C@H](O[C@@H]3[C@@H](O)[C@H](N)C[C@H](N)[C@H]3O[C@H]3O[C@H](CN)[C@@H](O)[C@H](O)[C@H]3N)O[C@@H]2CO)[C@H](N)[C@@H](O)[C@@H]1O |  | NEWMAN |  |  | 5 to 10 µg/mL |
| CCCCCCC#Cc1cncc(-c2nnc(SCc3ccc(Cl)cc3)n2C)c1 |  | MRSA |  | drug-resistant strain | ≥ 20 µg/mL |

| SMILES | technique | strain | time | setting | MIC |
| --- | --- | --- | --- | --- | --- |
| CCOc1ccc(-c2nc3cc(-c4nc5cc(N6CCN(C)CC6)ccc5[nH]4)ccc3[nH]2)cc1 | broth dilution | 29213 | 24 h |  | 2 to 4 µg/mL |
| Cc1c(CN(C)C(=O)/C=C/c2cnc3c(c2)CC(CCN)C(=O)N3)oc2ccccc12.Cl (stereo not shown) | broth dilution | ATCC29213 |  |  | 0.125 µg/mL |
| CC(C)Oc1c(NC(=O)c2ccc(NC(=O)[C@H](CC(N)=O)NC(=O)c3ccc(NC(=O)c4ccc(C#N)cc4)cc3)cc2)ccc(C(=O)NC2CCNCC2)c1O |  | ATCC29213 |  |  | > 64 µg/mL |
| C[n+]1ccc(/C=C2\Sc3ccccc3N2CCCN2CCCCC2)c2ccccc21.[I-] | broth dilution | ATCCBAA44 |  |  | 4 µg/mL |
| Cc1ccc(C)n1-c1ccc(-c2nnc(S)s2)cc1 | broth dilution | ATCC11632 | 18 h |  | 1 µg/mL |
| CCCCCCCCCC(=O)Oc1c(C)c(O)c(C(=O)/C=C/c2ccccc2)c(OC)c1C | broth dilution | ATCC25923 |  |  | > 5000 µg/mL |
| CCOc1ccc(-c2nc3ccccc3n2Cc2ccccc2)cc1 | broth dilution | ATCC29213 MSSA |  |  | 64 µg/mL |
| CC(=O)NCN1N=C(C)C(=NNn2c(-c3ccccc3)nc3ccccc3c2=O)C1=O | broth dilution |  | 24 h |  | 59.9 µM |
| CCOC(=O)/C(C#N)=C(\O)c1ccc(NC(=O)c2cccs2)cc1 |  |  |  |  | > 128 µg/mL |
| Cc1ccccc1NCc1ccc(Oc2ccccn2)cc1 |  |  |  |  | 1.6 µg/mL |
| CC(C)n1nc(-c2ccc3oc(N)nc3c2)c2c(N)ncnc21 |  | NCTC8325 |  |  | > 30 µM |
| C[C@H]1c2cccc(O)c2C(=O)C2=C(O)[C@]3(O)C(=O)C(C(N)=O)=C(O)[C@@H](N(C)C)[C@@H]3[C@@H](O)[C@@H]21 |  |  |  | clinical isolate | 6.25 µg/mL |
| O=C1NN=C(N=Cc2ccccc2)C1=NNn1c(-c2ccccc2)nc2ccccc2c1=O | broth dilution |  | 24 h |  | 57.1 µM |
| O=C(O)CN1C(=O)/C(=C/c2ccc(-c3ccc(N(c4ccccc4)c4ccccc4)cc3)cc2)NC1=S | broth dilution | ATCC43300 |  |  | 1.95 µg/mL |
| CC(C)CC(=O)Nc1n[nH]c2c1CN(C(=O)C1CCN(C)CC1)C2(C)C |  | NCTC8325 |  |  | > 30 µM |
| CSc1nc(C)c(Cl)c(O)n1 |  |  |  |  | > 128 µg/mL |
| CO[C@H]1[C@H](O[C@H]([C@H]2O[C@@H](n3ccc(=O)[nH]c3=O)[C@H](O)[C@@H]2O)[C@H](NCCCNC(=O)[C@@H](NC(=O)[C@@H](NC(=O)N[C@H](C(=O)O)C(C)C)[C@@H]2CCNC(=N)N2)[C@@H](O)C(C)C)C(=O)O)O[C@H](CN)[C@H]1O |  | NEWMAN |  |  | > 32 µg/mL |
| CC(C)Oc1c(NC(=O)c2ccc(NC(=O)[C@H](CC(N)=O)NC(=O)c3ccc(NC(=O)c4ccc(C#N)s4)cc3)cc2)ccc(C(=O)Nc2ccc(C(=O)O)cc2)c1O |  | ATCC29213 |  |  | 0.25 µg/mL |
| CN[C@H](CC(C)C)C(=O)N[C@H]1C(=O)N[C@@H](CC(N)=O)C(=O)N[C@H]2C(=O)N[C@H]3C(=O)N[C@H](C(=O)N[C@H](C(=O)O)c4cc(O)cc(O)c4-c4cc3ccc4O)[C@H](O)c3ccc(c(Cl)c3)Oc3cc2cc(c3O[C@@H]2O[C@H](CO)[C@@H](O)[C@H](O)[C@H]2O[C@H]2C[C@](C)(N)[C@H](O)[C@H](C)O2)Oc2ccc(cc2Cl)[C@H]1O | broth dilution | ATCCBAA44 |  |  | 1 µg/mL |
| c1ccc2[nH]c(-c3ccncc3)nc2c1 | broth dilution | ATCC29213 MSSA |  |  | 128 µg/mL |

| SMILES | technique | strain | time | setting | MIC |
| --- | --- | --- | --- | --- | --- |
| C/C=C(\C)c1cc(O)c(C)c(OC(=O)c2c(C)c(Cl)c(O)c(Cl)c2O)c1 | broth dilution | 745524 |  |  | 4 µg/mL |
| O=S(=O)(NCCNC/C=C/c1ccc(Br)cc1)c1cccc2cnccc12 |  | NCTC8325 |  |  | > 30 µM |
| CC(C)Oc1c(NC(=O)c2ccc(NC(=O)[C@H](CC(N)=O)NC(=O)c3ccc(NC(=O)c4ccc([N+](=O)[O-])cc4)cc3)cc2)ccc(C(=O)Nc2ccc(C(=O)O)c(F)c2)c1O |  | ATCC29213 |  |  | 2 µg/mL |
| Cc1ccc2nc(-c3cccc([N+](=O)[O-])c3)[nH]c2c1 | broth dilution | ATCC29213 MSSA |  |  | 64 µg/mL |
| CN(C)[C@@H]1C(O)=C(C(N)=O)C(=O)[C@@]2(O)C(O)=C3C(=O)c4c(O)cccc4[C@@](C)(O)[C@H]3C[C@@H]12 |  | ATCC43300 |  |  | 2 µg/mL |
| CC(C)(O/N=C(\C(=O)N[C@@H]1C(=O)N2C(C(=O)[O-])=C(C[n+]3ccccc3)CS[C@H]12)c1csc(N)n1)C(=O)O |  | MRSA | 18 h |  | > 128 µg/mL |
| C#CCCC1(CCNC(=O)c2cc(Oc3ccc(NC(=O)Nc4ccc(Cl)c(C(F)(F)F)c4)cc3)ccn2)N=N1 |  | NCTC8325 | 24 h |  | 10 µM |
| O=C(CCc1cc(O)c(O)c(O)c1)NCCCCCCCC[P+](c1ccccc1)(c1ccccc1)c1ccccc1.[Br-] | broth dilution | ATCC43300 MRSA | 18 h |  | 8 µg/mL |
| CCS(=O)(=O)c1cccc(-c2cc(C(=O)NC3CCN(C)CC3)c(C)c3[nH]c4ncc(C)cc4c23)c1 |  | NCTC8325 |  |  | > 30 µM |
| CN(C)[C@@H]1C(O)=C(C(N)=O)C(=O)[C@@]2(O)C(O)=C3C(=O)c4c(O)cccc4[C@@](C)(O)[C@H]3C[C@@H]12 |  | 129 |  | clinical isolate | ≤ 0.1 µM |
| CN[C@H](CC(C)C)C(=O)N[C@H]1C(=O)N[C@@H](CC(N)=O)C(=O)N[C@H]2C(=O)N[C@H]3C(=O)N[C@H](C(=O)N[C@H](C(=O)O)c4cc(O)cc(O)c4-c4cc3ccc4O)[C@H](O)c3ccc(c(Cl)c3)Oc3cc2cc(c3O[C@@H]2O[C@H](CO)[C@@H](O)[C@H](O)[C@H]2O[C@H]2C[C@](C)(N)[C@H](O)[C@H](C)O2)Oc2ccc(cc2Cl)[C@H]1O | broth dilution | 16339 |  |  | 1 µg/mL |
| O=C(O)CN1C(=O)/C(=C/c2ccc(-c3ccc(N(c4ccccc4)c4ccccc4)cc3)cc2)SC1=S | broth dilution | ATCC6538 |  |  | 3.9 µg/mL |
| CSc1ccc(-c2nc3ccc(C)cc3n2Cc2ccccc2)cc1 | broth dilution | ATCC29213 MSSA |  |  | 128 µg/mL |
| COc1c(C)c(OC)c(C(=O)/C=C/c2ccccc2)c(OC)c1C | broth dilution | ATCC25923 |  |  | 5000 µg/mL |
| CCN(CC)CCNC(=O)c1c(C)[nH]c(/C=C2\C(=O)Nc3ccc(F)cc32)c1C |  | NCTC8325 |  |  | > 30 µM |
| COc1ccc(-c2nc3ccccc3[nH]2)cc1OC | broth dilution | ATCC29213 MSSA |  |  | 128 µg/mL |
| CCn1cc(C(=O)O)c(=O)c2cc(F)c(N3CCNCC3)cc21 |  | MRSA |  |  | 250 µg/mL |
| COc1cccc(OC)c1C(=O)N[C@@H]1C(=O)N2[C@@H]1SC(C)(C)[C@@H]2C(=O)O | broth dilution | 25923 |  |  | 3.13 µM |
